Results from PMC6210075 (ACS Omega, 2018).
≈ marks a conversion by molar mass, not a printed value.

What was measured:
[1] = biological target: T1, human sEH (Homo sapiens, UniProt P34913); assay: sEH fluorescent inhibition assay; type: biochemical
T1 sequence (P34913 1-555): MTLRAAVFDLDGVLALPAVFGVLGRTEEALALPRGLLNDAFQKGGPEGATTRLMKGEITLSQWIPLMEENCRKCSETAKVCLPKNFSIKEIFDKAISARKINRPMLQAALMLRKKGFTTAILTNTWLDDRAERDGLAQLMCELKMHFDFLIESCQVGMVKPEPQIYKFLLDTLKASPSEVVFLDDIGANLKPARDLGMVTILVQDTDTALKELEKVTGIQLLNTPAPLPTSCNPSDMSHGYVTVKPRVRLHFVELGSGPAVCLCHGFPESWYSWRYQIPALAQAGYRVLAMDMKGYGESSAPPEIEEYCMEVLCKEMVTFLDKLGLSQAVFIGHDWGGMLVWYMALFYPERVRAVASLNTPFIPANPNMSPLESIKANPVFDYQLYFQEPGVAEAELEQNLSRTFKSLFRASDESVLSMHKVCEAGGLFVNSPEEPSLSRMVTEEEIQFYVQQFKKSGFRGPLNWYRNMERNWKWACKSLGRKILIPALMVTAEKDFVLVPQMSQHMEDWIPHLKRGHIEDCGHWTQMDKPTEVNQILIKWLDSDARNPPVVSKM

[2] = biological target: T2, human FAAH (Homo sapiens, UniProt O00519); assay: Ki and kinact determination on FAAH; type: biochemical
T2 sequence (O00519 1-579): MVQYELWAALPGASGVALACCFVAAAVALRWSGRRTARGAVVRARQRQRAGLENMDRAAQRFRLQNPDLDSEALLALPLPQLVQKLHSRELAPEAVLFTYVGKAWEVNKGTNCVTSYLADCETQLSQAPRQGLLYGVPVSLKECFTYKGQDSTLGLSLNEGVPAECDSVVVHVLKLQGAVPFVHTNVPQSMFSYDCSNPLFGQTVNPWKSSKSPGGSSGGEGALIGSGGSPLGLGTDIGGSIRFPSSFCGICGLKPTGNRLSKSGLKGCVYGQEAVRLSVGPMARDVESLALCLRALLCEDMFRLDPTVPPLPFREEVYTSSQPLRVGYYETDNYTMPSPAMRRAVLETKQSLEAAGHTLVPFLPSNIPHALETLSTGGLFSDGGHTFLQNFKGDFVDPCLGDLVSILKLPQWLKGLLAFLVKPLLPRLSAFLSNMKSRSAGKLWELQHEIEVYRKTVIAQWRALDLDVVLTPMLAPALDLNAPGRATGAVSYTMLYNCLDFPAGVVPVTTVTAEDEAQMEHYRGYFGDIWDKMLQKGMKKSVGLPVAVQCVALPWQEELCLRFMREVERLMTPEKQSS
Procedure, shortened: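 Crude baculovirus-expressed recombinant FAAH (High Five cell S9 fraction in 50 mM Tris/HCl pH 8.0, 1 mM CHAPS, 10% glycerol). OMP (100 μM final) was mixed with a range of test compound concentrations and held 5 min at 37 °C.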

[3] = biological target: T3, mouse FAAH (Mus musculus, UniProt O08914); assay: FAAH fluorescent inhibition assay, mouse crude tissue homogenate; type: biochemical; conditions: FAAH IC50 (5 min pre-incubation)
T3 sequence (O08914 1-579): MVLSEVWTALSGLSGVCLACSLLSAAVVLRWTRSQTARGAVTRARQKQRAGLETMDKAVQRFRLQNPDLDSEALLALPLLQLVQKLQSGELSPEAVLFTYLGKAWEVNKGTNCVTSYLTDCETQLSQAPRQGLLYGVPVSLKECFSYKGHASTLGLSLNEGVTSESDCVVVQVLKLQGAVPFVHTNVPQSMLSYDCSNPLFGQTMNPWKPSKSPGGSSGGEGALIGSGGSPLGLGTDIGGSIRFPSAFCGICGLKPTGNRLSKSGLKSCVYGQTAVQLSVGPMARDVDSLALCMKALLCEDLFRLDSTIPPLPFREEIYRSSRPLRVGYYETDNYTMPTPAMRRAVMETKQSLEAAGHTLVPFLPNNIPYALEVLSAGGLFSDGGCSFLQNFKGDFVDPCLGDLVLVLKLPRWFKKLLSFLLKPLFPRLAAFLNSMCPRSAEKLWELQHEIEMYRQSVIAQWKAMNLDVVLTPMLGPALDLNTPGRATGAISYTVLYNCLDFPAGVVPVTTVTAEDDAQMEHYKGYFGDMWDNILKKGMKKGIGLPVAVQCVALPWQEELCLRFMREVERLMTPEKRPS

[4] = Cassette dosing pharmacokinetics in rats; type: in vivo; conditions: male, Sprague-Dawley, rat, whole blood, po, 1 mg/kg
Procedure, shortened: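 Test compounds were given as a cassette cocktail at 1 mg/kg each, p.o. in PEG300, to groups of 4 rats or 4 mice. Blood was taken by tail vein at set intervals and group averages were used.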

[5] = Water solubility; type: physicochemical; conditions: DI water, 37 °C, thermodynamic from solid
Procedure, shortened: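 2–5 mg of solid was shaken in water for 2 days at 37 °C. The solution was filtered through PTFE, diluted twofold in MeOH containing 15 nM B-12, and quantified by LC/MS/MS.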

[6] = biological target: T4, rat sEH (Rattus norvegicus, UniProt P80299); assay: sEH fluorescent inhibition assay, recombinant rat sEH; type: biochemical
T4 sequence (P80299 1-554): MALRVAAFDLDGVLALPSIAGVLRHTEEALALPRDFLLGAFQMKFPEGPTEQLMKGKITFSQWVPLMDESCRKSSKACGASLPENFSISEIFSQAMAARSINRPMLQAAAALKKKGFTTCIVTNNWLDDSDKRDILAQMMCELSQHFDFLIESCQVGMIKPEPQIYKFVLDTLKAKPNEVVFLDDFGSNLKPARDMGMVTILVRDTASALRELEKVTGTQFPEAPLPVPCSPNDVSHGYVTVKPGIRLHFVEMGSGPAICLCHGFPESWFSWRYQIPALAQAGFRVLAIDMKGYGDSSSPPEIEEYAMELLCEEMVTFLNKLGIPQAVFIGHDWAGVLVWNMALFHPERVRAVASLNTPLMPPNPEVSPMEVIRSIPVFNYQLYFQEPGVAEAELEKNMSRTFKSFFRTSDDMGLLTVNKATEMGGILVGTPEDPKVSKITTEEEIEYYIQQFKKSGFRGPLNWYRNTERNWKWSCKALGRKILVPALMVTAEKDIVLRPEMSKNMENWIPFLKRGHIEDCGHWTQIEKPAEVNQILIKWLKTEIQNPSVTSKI

Row | IC50 [3] [nM] | AUC [4] [µM·h] | Cmax [4] [nM] | solubility at 2 days [5] [nM] | difference in potency on sEH ([1]; compared to 11) [fold] | kinact [2] [s⁻¹] | kinact/KI [2] [M⁻¹ s⁻¹] | IC50 [6] [nM] | SMILES | IC50 [1] [nM] | Ki [2] [nM]
1 |  |  |  |  |  |  |  |  | O=C(Nc1cccnc1)N1CCC(Cc2cccc(Oc3ccc(C(F)(F)F)cn3)c2)CC1 [PF-3845, reference compound] | 12000 | 3.5
2 | > 10000 | 0.6 | 58 | 2.8 (≈ 1.52 ng/mL) | < 3 | 0.000283 | 700000 | 240 | O=C(Nc1ccc(C(F)(F)F)cc1F)N1CCC(Cc2cccc(Oc3ccc(C(F)(F)F)cn3)c2)CC1 [compound 18] |  | 24
